ChEMBL document CHEMBL2331364, “A synthetic dolastatin 10 analogue suppresses microtubule dynamics, inhibits cell proliferation, and induces apoptotic cell death” (J Med Chem, 2013)
The source made the active and inactive calls. The calls are words filed in the database; no cut-off is given here.

Experiments:
HeLa [1] = experiment: Induction of apoptosis in human HeLa cells assessed as mid apoptotic cells at 7 to 15 nM after 24 hrs by annexin V/propidium iodide staining-based FACS flow cytometry; format: functional, cell-based
Summary of the method: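 HeLa cells were grown with vehicle (0.1% DMSO) or 7, 15 and 30 nM for 24 h and stained with an annexin V/propidium iodide kit. Stage was scored as annexin V-positive with weak PI (early/mid) or positive for both (late).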

[2] = (§1) Inhibition of goat brain tubulin polymerization incubated for 20 mins prior to GTP addition measured for 30 mins by 90 degree light scattering-based fluorescence spectrophotometric method; parameters: species or system Capra hircus
Summary of the method: (§2)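 Goat brain tubulin (10 μM) was preincubated with compound (5 μM; or 1, 5, 7, 10 μM) in 1 M monosodium glutamate, 3 mM MgCl2, 1 mM EGTA, 25 mM Pipes pH 6.8 on ice for 20 min. GTP (1 mM) was then added and assembly followed by 90° light scattering at 400 nm for 30 min at 37 °C. Experiment run twice.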

Capra hircus [3] = species on record: Capra hircus; experiment: as §1; summary of the method: as §2
HeLa [4] = experiment: Antimitotic activity in human HeLa cells assessed as increase in phosphohistone H3 (Ser10) positive cell population at 15 nM after 24 hrs by fluorescence microscopic analysis (reference value: 3 +/- 0.3 %); format: functional
Capra hircus [5] = species on record: Capra hircus; experiment: Inhibition of goat brain tubulin polymerization at 5 uM incubated for 20 mins prior to GTP addition measured for 30 mins by 90 degree light scattering-based fluorescence spectrophotometric method; summary of the method: as §2
HeLa [6] = experiment: Induction of mitotic microtubule depolymerization in human HeLa cells at 15 nM after 24 hrs by Hoechst 33258 dye-based fluorescence microscopy; format: cell-based
HeLa [7] = experiment: Inhibition of mitosis in human HeLa cells assessed as mitotic index ratio at 15 nM after 48 hrs by Hoechst 33258 DNA staining assay (reference value: 3); format: functional
Summary of the method: (§3)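 HeLa cells were treated with vehicle or 7, 15 or 30 nM compound for 24 or 48 h. DNA was stained with Hoechst 33258, and mitotic cells were counted by fluorescence microscopy to give the mitotic index, compared against vehicle-treated cells.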

MDA-MB-231 = experiment: Cytotoxicity against human MDA-MB-231 cells after 24 to 48 hrs by trypan blue assay; format: functional, cell-based
Summary of the method: (§4)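 Cells were seeded at 1 × 10^5 cells/mL, grown 24 h at 37 °C in 5% CO2, then given vehicle (0.1% DMSO) or 1–80 nM for a further 24 or 48 h. Attached plus floating cells were counted after trypan blue staining. Percent inhibition was plotted against concentration to give IC50. Average of three independent experiments.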

HeLa [8] = experiment: Antimitotic activity in human HeLa cells assessed as increase in phosphohistone H3 (Ser10) positive cell population at 30 nM after 24 hrs by fluorescence microscopic analysis (reference value: 3 +/- 0.3 %); format: functional
MCF7 [9] = experiment: Inhibition of microtubule (unknown origin) dynamics in GFP-tubulin transfected human MCF7 cells assessed as increase in microtubule pause time at 15 nM by confocal laser scanning microscopy relative to control; format: cell-based
Summary of the method: (§5)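 EGFP-tubulin-transfected MCF-7 cells grown in EMEM with 10% FBS at 37 °C in 5% CO2, exposed to 15 nM compound (DMSO vehicle) or vehicle. Individual microtubules were followed by time-lapse confocal laser scanning microscopy and life-history traces were recorded. Kinetic parameters were derived from these traces, 20 microtubules per condition. Significance was tested by one-way ANOVA.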

HeLa [10] = experiment: Induction of mitotic microtubule depolymerization in human HeLa cells assessed as multipolar spindle formation at 30 nM after 24 hrs by Hoechst 33258 dye-based fluorescence microscopy; format: cell-based
HeLa [11] = experiment: Induction of interphase microtubule depolymerization in human HeLa cells at 35 nM after 3 hrs by Hoechst 33258 dye-based fluorescence microscopy; format: cell-based
Summary of the method: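 HeLa cells were given a brief 3 h exposure to 35 nM. Interphase microtubules were then immunostained and examined by fluorescence microscopy.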

MCF7 [12] = experiment: Inhibition of microtubule (unknown origin) dynamics in GFP-tubulin transfected human MCF7 cells assessed as decrease in microtubule growth at 15 nM by confocal laser scanning microscopy relative to control; format: cell-based
Summary of the method: (§6)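 EGFP-tubulin transfected MCF-7 cells were treated with vehicle or 15 nM, and individual microtubules were tracked by confocal laser scanning microscopy, 20 microtubules per condition. Life-history parameters were derived as previously described. Significance was tested by one-way ANOVA.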

MCF7 [13] = experiment: Inhibition of microtubule (unknown origin) dynamics in GFP-tubulin transfected human MCF7 cells assessed as decrease in microtubule shortening length at 15 nM by confocal laser scanning microscopy relative to control; format: cell-based; summary of the method: as §6
MCF7 [14] = experiment: Cytotoxicity against human MCF7 cells after 24 to 48 hrs by trypan blue assay; format: functional, cell-based; summary of the method: as §4
Homo sapiens [15] = species on record: Homo sapiens; experiment: Inhibition of microtubule (unknown origin) assembly at 5 uM incubated for 15 mins prior to GTP addition measured for 30 mins by 90 degree light scattering-based fluorescence spectrophotometric method
Summary of the method: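 MAP-rich tubulin (1 mg/mL) was preincubated with 1, 3, 5 or 10 μM in PEM buffer (25 mM Pipes pH 6.8, 3 mM MgCl2, 1 mM EGTA) for 15 min on ice. GTP (1 mM) was then added and assembly monitored by 90° light scattering at 400 nm for 30 min at 37 °C.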

Homo sapiens [16] = species on record: Homo sapiens; experiment: Inhibition of microtubule (unknown origin) GTPase activity using GTP as substrate assessed as reduction of inorganic phosphate release incubated for 10 mins prior to substrate addition measured after 10 mins by ammonium molybdate malachite green assay
Summary of the method: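 GTP (1 mM) was added and the mixture polymerized at 37 °C for 10 min. Reactions were stopped with perchloric acid, and released phosphate was measured by ammonium molybdate–malachite green.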

HeLa [17] = experiment: Induction of interphase microtubule depolymerization in human HeLa cells at 7 nM after 24 hrs by Hoechst 33258 dye-based fluorescence microscopy relative to control; format: cell-based
MCF7 [18] = experiment: Inhibition of microtubule (unknown origin) dynamics in GFP-tubulin transfected human MCF7 cells assessed as microtubule catastrophe events at 15 nM by confocal laser scanning microscopy (reference value: 4 +/- 1.2 events/min); format: cell-based; summary of the method: as §5
HeLa [19] = experiment: Inhibition of mitosis in human HeLa cells assessed as mitotic index ratio at 30 nM after 24 hrs by Hoechst 33258 DNA staining assay (reference value: 3.2); format: functional; summary of the method: as §3
HeLa [20] = experiment: Induction of mitotic microtubule depolymerization in human HeLa cells at 7 nM after 24 hrs by Hoechst 33258 dye-based fluorescence microscopy relative to control; format: cell-based
Homo sapiens [21] = species on record: Homo sapiens; experiment: Inhibition of microtubule (unknown origin) assembly at 5 uM after 20 mins by transmission electron microscopy
Summary of the method: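 Goat brain tubulin (10 μM) was preincubated with 5 or 10 μM on ice for 20 min, then polymerized with 1 mM GTP at 37 °C in glutamate assembly buffer. Polymers were fixed in 0.5% glutaraldehyde, negatively stained with 2% uranyl acetate, and imaged by transmission EM.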

HeLa [22] = experiment: Induction of mitotic microtubule depolymerization in human HeLa cells assessed as unorganized chromosomes at metaphase plate at 15 nM after 24 hrs by Hoechst 33258 dye-based fluorescence microscopy; format: cell-based
HeLa [23] = experiment: Inhibition of mitosis in human HeLa cells assessed as mitotic index ratio at 15 nM after 24 hrs by Hoechst 33258 DNA staining assay (reference value: 3.2); format: functional; summary of the method: as §3
HeLa [24] = experiment: Inhibition of mitosis in human HeLa cells assessed as mitotic index ratio at 7 nM after 48 hrs by Hoechst 33258 DNA staining assay (reference value: 3); format: functional; summary of the method: as §3

CC[C@H](C)[C@@H]([C@@H](CC(=O)NC[C@H]1O[C@H](C(=O)NCCc2ccccc2)[C@@H](OC)[C@@H]1OC)OC)N(C)C(=O)[C@@H](NC(=O)[C@@H](NC)C(C)C)C(C)C
Activity (HeLa [1]): Active
IC50 [2]: 6000 nM
inhibition (Capra hircus [3]): Dose-dependent effect
Activity (HeLa [4]): 11%
inhibition (Capra hircus [5]): 37%
Activity (HeLa [6]): Active
Ratio (HeLa [7]): 11
IC50 (MDA-MB-231): 13 nM
Activity (HeLa [8]): 14%
inhibition (MCF7 [9]): 50%
Activity (HeLa [10]): Active
Activity (HeLa [11]): Active
inhibition (MCF7 [12]): 31%
inhibition (MCF7 [13]): 44%
IC50 (MCF7 [14]): 15 nM
inhibition (Homo sapiens [15]): 48%
inhibition (Homo sapiens [16]): Dose-dependent effect
Activity (HeLa [17]): inactive
Activity (MCF7 [18]): 3 min⁻¹
Ratio (HeLa [19]): 12
Activity (HeLa [20]): inactive
inhibition (Homo sapiens [21]): Active
Activity (HeLa [22]): Active
Ratio (HeLa [23]): 9
Ratio (HeLa [24]): 7.5
